Screens (PubChem BioAssay)
Rows were chosen to be rich in hits. Some 3.1% of all compounds tested hit in one or more screens of this group.
PHOSPHO1 block: inhibitors of human PHOSPHO1 phosphatase; Q8TCT1; recombinant PHOSPHO1, absorbance phosphatase assay; inhibition, % at 13.3 µM; 290,000 compounds, 1.1% hits; in the data active means inhibition above about 60%
Target sequence (Q8TCT1 whole entry, looked up): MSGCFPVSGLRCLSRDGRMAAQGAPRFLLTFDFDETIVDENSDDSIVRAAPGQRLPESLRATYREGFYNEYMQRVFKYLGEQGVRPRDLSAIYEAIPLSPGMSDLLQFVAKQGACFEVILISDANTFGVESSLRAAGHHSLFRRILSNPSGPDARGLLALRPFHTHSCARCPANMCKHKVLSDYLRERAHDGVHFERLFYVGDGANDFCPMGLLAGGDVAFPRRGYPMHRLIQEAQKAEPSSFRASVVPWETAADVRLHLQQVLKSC
HCV core dimer: blocks dimerization of HCV core protein; TR-FRET GST/Flag-core106 dimerization, 1536-well; inhibition, % at 5 µM; 300,000 compounds, 0.33% hits; AID 1899;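 active means inhibition above the mean of all tested compounds plus 3 SD, set per screening campaign, cut at about 45% in these data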
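Material: GST/Flag-tagged HCV core106 proteins. Incubation: 4 h, 22.5 °C incubation. Read-out basis: inhibition (%) from 671 over 617 nm ratio. Measured by: TR-FRET, excitation 340 nm, emission 617 and 671 nm.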
NS3 helicase inh: HCV NS3 helicase inhibition. NS3 helicase DNA unwinding, Cy5 molecular beacon fluorescence. 290,000 compounds, 0.56% hits. AID 1800. inhibition, % at 10.9 µM;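 active means inhibition above the mean of all tested compounds plus 3 SD, set per campaign, cut at about 35% in these data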;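 further: 0% = DMSO wells and 100% = thioflavine S control wells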
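assay system = NS3 helicase fragment of HCV | buffer or medium = MOPS pH 6.5, MgCl2, DTT, Tween20, BSA | timing = 60 min unwinding reaction at 25 °C after ATP addition | signal = Cy5 beacon fluorescence read at start and 1 h | read-out basis = % inhibition of unwinding | control set = low DMSO, high thioflavine S at 110 µM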
UBC9 SUMO inh: inhibitors of human SUMOylation (UBC9) | P63279 | HTRF SUMOylation assay, SAE1/SAE2 + UBC9, in vitro | 290,000 compounds, 0.36% hits | inhibition, % at 35 µM | AID 2006; in the data active means inhibition above about 50%, passing the limit was not always enough
Target sequence (P63279 whole entry, looked up): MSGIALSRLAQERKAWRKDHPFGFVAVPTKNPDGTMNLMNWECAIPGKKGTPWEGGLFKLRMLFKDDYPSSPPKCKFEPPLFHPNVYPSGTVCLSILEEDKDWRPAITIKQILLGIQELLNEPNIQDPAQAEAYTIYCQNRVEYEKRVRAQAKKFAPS
VIM-2 inhibitor: blocks Pseudomonas aeruginosa VIM-2 metallo-beta-lactamase. purified VIM-2, nitrocefin hydrolysis, epi-absorbance fluorescence. 290,000 compounds, 0.89% hits. inhibition, % at 5.6 µM;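 active means inhibition above the mean of all tested compounds plus 3 SD, cutoff set per screening run, cut at about 7.5% in these data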;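 further: red hydrolysis product quenches plate fluorescence so inhibitors raise well fluorescence; 0% = enzyme with DMSO and 100% = DMSO without enzyme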
IMP-1 inh: blocks Pseudomonas aeruginosa IMP-1 metallo-beta-lactamase. purified IMP-1, nitrocefin hydrolysis, epi-absorbance fluorescence. inhibition, % at 5.6 µM. 290,000 compounds, 0.45% hits. AID 1556;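 active means inhibition above the mean plus 3 SD of all compounds in the same screening run, cut at about 4.5% in these data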;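 further: 0% = IMP-1 with DMSO and 100% = DMSO wells lacking enzyme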
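System: purified IMP-1; amount: IMP-1 0.2 nM before substrate addition; compound: single dose, 5.6 µM; times: 25 °C, 15 min preincubation, 25 min reaction; signal: Epi-absorbance via hydrolysed-nitrocefin quenching of white-plate fluorescence, 480/530 nm, EDTA stop; benchmarks: DMSO with and without IMP-1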
Active calls of the source: *; . = no result given.

SMILES	PHOSPHO1 block	HCV core dimer	NS3 helicase inh	UBC9 SUMO inh	VIM-2 inhibitor	IMP-1 inh
CCCn1nc(NC(=O)c2cccs2)c2cc3cccc(C)c3nc21	20	-4	-8	-3	-1	-2
Cc1ccc(OCC(=O)N/N=C/C=C/c2ccco2)cc1	23	67*	13	-16	-3	-4
CC1(C)Oc2ccc3ccc(=O)oc3c2-c2cnoc21	95*	-7	10	-12	-2	-3
Cc1ccc(NNC(=O)Nc2ccc(Cl)cc2)nn1	3	4	-14	-16	-3	-3
COc1cccc(/C=c2\sc3nc(-c4cccs4)nn3c2=O)c1OC	71*	15	0	-25	-2	-2
Cc1[nH]c2ccc(-c3nnc(SCC(=O)c4ccc(F)cc4)o3)cc2c1C	87*	13	-4	-2	0	0
COc1ccccc1N1CCN(C2CCCN(C(=O)Cn3cccn3)C2)CC1 (stereo unspecified)	23	-2	-3	7	-1	-3
CC(O)c1ccc(Oc2cnccn2)cc1 (stereo unspecified)	.	-8	9	13	-5	-1
COc1cccc(-c2nn3c(-c4ccccn4)nnc3s2)c1	19	4	1	-8	8.0*	-2
COc1ccc(/C=N/Nc2cc(N(C)C)nc(N(C)C)n2)cc1	-15	1	-7	95*	-2	-1
Cc1cccn2cc(-c3ccc(S(=O)(=O)N4CCOCC4)cc3)nc12	27	0	1	56*	2	-3
CCCOc1ccccc1/C=C(\C#N)C(=O)Nc1cccnc1	-4	3	0	3	-1	-1
Cc1ccc(-c2nn(-c3ccccc3)cc2/C=N/NC(=O)c2ccc(Br)o2)cc1	37	49*	5	-15	-5	-2
CCN(CC)C(=O)CSc1nnc(-c2ccccc2)n1-c1ccccc1	82*	2	0	7	-1	-4
CCOCCCNC(=O)c1cn(C)c(=O)c2cc(OC)c(OC)cc12	-4	-5	0	0	-1	4.7*
Cc1cccn2c(=O)c3cc(C(=O)NCC4CCCO4)c(=N)n(C4CCCC4)c3nc12 (stereo unspecified)	43	4	5	23	11*	-3
O=C1CCCN1CCCN=c1c([N+](=O)[O-])nn(-c2ccc(Cl)cc2)n1O	-4	.	13	8	-3	-2
COCCNC(=O)c1nn2c(C(F)(F)F)cc(-c3ccccc3)nc2c1Cl	40	8	-6	16	4	-1
Cc1ccc(/C=C2\SC(=S)N(c3cccnc3)C2=O)o1	-3	-4	17	70	1	5.9*
CSc1ccccc1C(=O)NC1CCCC1	70*	-2	2	-7	-4	-4
O=c1/c(=C/c2ccco2)sc2nc(-c3ccccc3Br)nn12	98*	10	20	2	1	5.2*
COc1ccc(C(=O)NCCCn2ccnc2)cc1	-6	4	-9	12	-1	-2
COc1cccc(Nc2nc(C)cc(C)c2C(N)=O)c1	44	0	7	-2	0	0
Cc1nn(CC(=O)Nc2cccnc2)c(=O)c2ccccc12	63*	-7	-3	7	-1	-2
O=C(/C=C\c1ccccc1OC(=O)c1ccccc1F)c1cc2ccccc2o1	-7	9	3	-12	-3	-3
SMILES	PHOSPHO1 block	HCV core dimer	NS3 helicase inh	UBC9 SUMO inh	VIM-2 inhibitor	IMP-1 inh
CCC(=O)N1CCc2cc(S(=O)(=O)NCCC(=O)NCc3ccccc3Cl)ccc21	40	-1	6	14	-1	-3
N#Cc1c(N(CCO)CCO)nc(N)c2c(N)nc3c(c12)CC(=O)N3Cc1cccs1	-10	9	-13	99	-2	-1
CCC(C)c1c(O)nc(SCC(=O)c2ccccc2)[nH]c1=O (stereo unspecified)	-5	-3	1	18	-1	4.7*
Brc1ccc(-c2csc(NNC3=NCCCCC3)n2)cc1	88*	-3	-27	-23	-3	-1
Cc1ccc(C(=O)NN2CC(O)=C(c3nc(-c4cccc([N+](=O)[O-])c4)cs3)C2=N)cc1	-1	54*	3	47	1	-1
N=C1S/C(=C\c2ccco2)C(=O)N1c1nccs1	-14	-3	24	94*	-3	-5
Cc1cc(C)cc(NC(=O)N2CCCN(Cc3c(F)cccc3Cl)CC2)c1	42	2	-9	14	-2	-1
O=C(CCS(=O)(=O)c1ccc(Br)cc1)NCCc1ccccc1	28	2	8	12	0	2
Cc1cccc(Nc2nn3c(=O)c4ccccc4nc3s2)c1	14	69*	-16	-27	-4	-5
CC(C)c1nc2cc(C(=O)N3CCNC(=O)C3c3cccc(F)c3)ccc2o1 (stereo unspecified)	24	-3	5	13	-1	0
CCOC(=O)c1sc(NC(=S)NC(=O)CC(C)C)cc1C	16	71*	-11	-16	-2	1
N#C/C(=C\c1ccc(Cl)c([N+](=O)[O-])c1)c1ccccn1	39	-1	-1	26	-2	-2
CN1CCN(c2ccc(NC(=O)c3ccc(Oc4ccccc4)cc3)cc2)CC1	13	-1	-43	0	8.3*	-3
S=c1[nH]nc(NCCCN2CCOCC2)s1	62*	-2	-11	-5	0	-3
CCOC(=O)c1sc(NC(=O)C2CC2)cc1C	24	-19	-2	-14	-2	-1
O=C(O)c1cccnc1SCc1ccc([N+](=O)[O-])cc1	2	0	3	11	0	-2
CCN(c1ccc(NC(=O)c2ccc(Cl)nc2)cc1)C(C)C	12	-10	10	-3	-2	-4
O=C1NN(c2ccccc2)C(=O)/C1=C/c1ccc(-c2ccc(C(=O)O)cc2)o1	-12	-7	0	-5	-1	-3
CCc1ccc(CNC(=O)CCCn2c(=O)c3cccn3c3cccnc32)cc1	27	3	-3	23	-1	-4
COC(=O)CSc1n[nH]c(=S)s1	5	-3	2	12	-1	-4
O=C(C[n+]1cccc2ccccc21)c1ccc(Br)cc1	25	6	-2	3	-3	-3
O=C(CSc1ncccn1)NC1CCS(=O)(=O)C1 (stereo unspecified)	33	-5	15	4	-1	0
COc1ccc(Cn2nnnc2C(c2cc3ccc(OC)cc3[nH]c2=O)N2CCCCCC2)cc1 (stereo unspecified)	86*	7	-5	15	3	1
